Test results as given in ChEMBL document CHEMBL1127395, “Synthesis and antimicrobial activity of novel 3-[(aminopyrimidiniumyl)thio]methyl cephalosporins” (1994).
Values after ≈ are worked out from the molar mass of the structure shown.

Legend:
[1] = tested on: Citrobacter freundii; experiment: In vitro minimum inhibitory concentration for Citrobacter freundii (ATCC-8090) by agar dilution method; type: functional; details: Citrobacter freundii; read-out: MIC
Outline: (§1)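 Two-fold serial dilutions of each compound dispersed in Mueller-Hinton agar; plates spot-inoculated with 2 μL of standard test strain at 10^7 CFU/mL, incubated 37 °C for 20 h; MIC read as lowest concentration inhibiting growth.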

[2] = tested on: Enterobacter cloacae; experiment: In vitro minimum inhibitory concentration for Enterobacter cloacae (ATCC-27508) by agar dilution method; type: functional; details: Enterobacter cloacae; read-out: MIC; outline: as §1
[3] = tested on: Klebsiella aerogenes; experiment: In vitro minimum inhibitory concentration for Enterobacter aerogenes (ATCC-29751) by agar dilution method; type: functional; details: Klebsiella aerogenes; read-out: MIC; outline: as §1
[4] = tested on: Klebsiella pneumoniae; experiment: In vitro minimum inhibitory concentration for Klebsiella pneumoniae (ATCC-10031) by agar dilution method; type: functional; details: Klebsiella pneumoniae; read-out: MIC
[5] = tested on: Pseudomonas aeruginosa; experiment: In vitro minimum inhibitory concentration for Pseudomonas aeruginosa (ATCC-27853) by agar dilution method; type: functional; details: Pseudomonas aeruginosa; read-out: MIC; outline: as §1
[6] = tested on: Proteus vulgaris; experiment: In vitro minimum inhibitory concentration for Proteus vulgaris (ATCC-6059) by agar dilution method; type: functional; details: Proteus vulgaris; read-out: MIC; outline: as §1
[7] = tested on: Salmonella typhimurium; experiment: In vitro minimum inhibitory concentration for Salmonella Typhimurium (ATCC-14028) by agar dilution method; type: functional, Salmonella enterica subsp. enterica serovar Typhimurium; details: Salmonella enterica; read-out: MIC; outline: as §1
[8] = tested on: Serratia marcescens; experiment: In vitro minimum inhibitory concentration for Serratia marcescens (ATCC-27117) by agar dilution method; type: functional; details: Serratia marcescens; read-out: MIC; outline: as §1
[9] = tested on: Staphylococcus epidermidis; experiment: In vitro minimum inhibitory concentration for Staphylococcus epidermidis (ATCC-12228) by agar dilution method; type: functional; details: Staphylococcus epidermidis; read-out: MIC; outline: as §1
[10] = tested on: Staphylococcus aureus; experiment: In vitro minimum inhibitory concentration for Staphylococcus aureus (ATCC 6538p) by agar dilution method; type: functional; details: Staphylococcus aureus, ATCC 6538p; read-out: MIC; outline: as §1
[11] = tested on: Escherichia coli; experiment: In vitro minimum inhibitory concentration for Escherichia coli (ATCC-10536) by agar dilution method; type: functional; details: Escherichia coli; read-out: MIC; outline: as §1
[12] = tested on: Pseudomonas aeruginosa; experiment: In vitro minimum inhibitory concentration for Pseudomonas aeruginosa (ATCC 10145) by agar dilution method; type: functional; outline: as §1

Row | Structure (SMILES) | MIC [1] | MIC [2] | MIC [3] | MIC [4] | MIC [5] | MIC [6] | MIC [7] | MIC [8] | MIC [9] | MIC [10] | MIC [11] | MIC [12]
1 | CC(C)(O/N=C(\C(=O)NC1C(=O)N2C(C(=O)[O-])=C(CSc3nc(N)cc(N)[n+]3-c3ccc(Cl)cc3)CSC12)c1cnc(N)s1)C(=O)O (configuration not stated) | 0.25 µg/mL (≈ 0.347 µM) | 0.13 µg/mL (≈ 0.181 µM) | 1 µg/mL (≈ 1.39 µM) | 0.13 µg/mL (≈ 0.181 µM) | 2 µg/mL (≈ 2.78 µM) | 0.25 µg/mL (≈ 0.347 µM) | 0.5 µg/mL (≈ 0.694 µM) | 1 µg/mL (≈ 1.39 µM) | 2 µg/mL (≈ 2.78 µM) | 4 µg/mL (≈ 5.55 µM) | 0.25 µg/mL (≈ 0.347 µM) | 4 µg/mL (≈ 5.55 µM)
2 | Cn1cc[n+]2c(SCC3=C(C(=O)[O-])N4C(=O)C(NC(=O)/C(=N\OC(C)(C)C(=O)O)c5cnc(N)s5)C4SC3)nc(N3CCOCC3)cc12 (configuration not stated) | 0.5 µg/mL (≈ 0.697 µM) | 0.06 µg/mL (≈ 0.0836 µM) | 8 µg/mL (≈ 11.1 µM) | 0.25 µg/mL (≈ 0.348 µM) | 4 µg/mL (≈ 5.57 µM) | 0.25 µg/mL (≈ 0.348 µM) | 0.5 µg/mL (≈ 0.697 µM) | 0.5 µg/mL (≈ 0.697 µM) | 2 µg/mL (≈ 2.79 µM) | 8 µg/mL (≈ 11.1 µM) | 0.25 µg/mL (≈ 0.348 µM) | 8 µg/mL (≈ 11.1 µM)
3 | C[n+]1cccnc1SCC1=C(C(=O)[O-])N2C(=O)C(NC(=O)/C(=N\OC(C)(C)C(=O)O)c3cnc(N)s3)C2SC1 (configuration not stated) | 8 µg/mL (≈ 13.5 µM) | 0.25 µg/mL (≈ 0.421 µM) | 16 µg/mL (≈ 27 µM) | 0.5 µg/mL (≈ 0.842 µM) | 8 µg/mL (≈ 13.5 µM) | 0.13 µg/mL (≈ 0.219 µM) | 1 µg/mL (≈ 1.68 µM) | 2 µg/mL (≈ 3.37 µM) | 64 µg/mL (≈ 108 µM) | 128 µg/mL (≈ 216 µM) | 1 µg/mL (≈ 1.68 µM) | 8 µg/mL (≈ 13.5 µM)
4 | Cc1cc(C)[n+](C)c(SCC2=C(C(=O)[O-])N3C(=O)C(NC(=O)/C(=N\OC(C)(C)C(=O)O)c4cnc(N)s4)C3SC2)n1 (configuration not stated) | 0.25 µg/mL (≈ 0.402 µM) | 0.06 µg/mL (≈ 0.0965 µM) | 4 µg/mL (≈ 6.43 µM) | 0.13 µg/mL (≈ 0.209 µM) | 4 µg/mL (≈ 6.43 µM) | 0.06 µg/mL (≈ 0.0965 µM) | 0.5 µg/mL (≈ 0.804 µM) | 0.25 µg/mL (≈ 0.402 µM) | 8 µg/mL (≈ 12.9 µM) | 8 µg/mL (≈ 12.9 µM) | 0.13 µg/mL (≈ 0.209 µM) | 4 µg/mL (≈ 6.43 µM)
5 | CC(C)(O/N=C(\C(=O)N[C@@H]1C(=O)N2C(C(=O)[O-])=C(C[n+]3ccccc3)CS[C@H]12)c1csc(N)n1)C(=O)O [CEFTAZIDIME] | 0.13 µg/mL (≈ 0.238 µM) | 0.03 µg/mL (≈ 0.0549 µM) | 4 µg/mL (≈ 7.32 µM) | – | 1 µg/mL (≈ 1.83 µM) | 0.06 µg/mL (≈ 0.11 µM) | 0.25 µg/mL (≈ 0.457 µM) | 0.13 µg/mL (≈ 0.238 µM) | 4 µg/mL (≈ 7.32 µM) | 8 µg/mL (≈ 14.6 µM) | 0.06 µg/mL (≈ 0.11 µM) | 2 µg/mL (≈ 3.66 µM)

Compounds with a lower MIC [1], results first:

Row | MIC [1] | MIC [2] | MIC [3] | MIC [4] | MIC [5] | MIC [6] | MIC [7] | MIC [8] | MIC [9] | MIC [10] | MIC [11] | MIC [12] | Structure (SMILES)
6 | 0.06 µg/mL (≈ 0.0859 µM) | 0.03 µg/mL (≈ 0.0429 µM) | 1 µg/mL (≈ 1.43 µM) | 0.06 µg/mL (≈ 0.0859 µM) | 8 µg/mL (≈ 11.4 µM) | 0.5 µg/mL (≈ 0.716 µM) | 0.5 µg/mL (≈ 0.716 µM) | 0.5 µg/mL (≈ 0.716 µM) | 2 µg/mL (≈ 2.86 µM) | 8 µg/mL (≈ 11.4 µM) | 0.25 µg/mL (≈ 0.358 µM) | 16 µg/mL (≈ 22.9 µM) | C[n+]1cc(Cc2ccccc2)c(N)nc1SCC1=C(C(=O)[O-])N2C(=O)C(NC(=O)/C(=N\OC(C)(C)C(=O)O)c3cnc(N)s3)C2SC1 (configuration not stated)
7 | 0.06 µg/mL (≈ 0.096 µM) | 0.02 µg/mL (≈ 0.032 µM) | 1 µg/mL (≈ 1.6 µM) | 0.06 µg/mL (≈ 0.096 µM) | 1 µg/mL (≈ 1.6 µM) | 0.02 µg/mL (≈ 0.032 µM) | 0.13 µg/mL (≈ 0.208 µM) | 0.06 µg/mL (≈ 0.096 µM) | 2 µg/mL (≈ 3.2 µM) | 4 µg/mL (≈ 6.4 µM) | 0.06 µg/mL (≈ 0.096 µM) | 1 µg/mL (≈ 1.6 µM) | CC(C)(O/N=C(\C(=O)NC1C(=O)N2C(C(=O)[O-])=C(CSc3nc(N)cc(N)[n+]3N)CSC12)c1cnc(N)s1)C(=O)O (configuration not stated)
8 | 0.03 µg/mL (≈ 0.0492 µM) | 0.02 µg/mL (≈ 0.0328 µM) | 0.5 µg/mL (≈ 0.82 µM) | 0.03 µg/mL (≈ 0.0492 µM) | 1 µg/mL (≈ 1.64 µM) | 0.03 µg/mL (≈ 0.0492 µM) | 0.13 µg/mL (≈ 0.213 µM) | 0.13 µg/mL (≈ 0.213 µM) | 2 µg/mL (≈ 3.28 µM) | 8 µg/mL (≈ 13.1 µM) | 0.06 µg/mL (≈ 0.0984 µM) | 2 µg/mL (≈ 3.28 µM) | CC(C)(O/N=C(\C(=O)NC1C(=O)N2C(C(=O)[O-])=C(CSc3nc(N)cc[n+]3N)CSC12)c1cnc(N)s1)C(=O)O (configuration not stated)
9 | 0.03 µg/mL (≈ 0.0462 µM) | 0.02 µg/mL (≈ 0.0308 µM) | 0.25 µg/mL (≈ 0.385 µM) | 0.06 µg/mL (≈ 0.0923 µM) | 2 µg/mL (≈ 3.08 µM) | 0.06 µg/mL (≈ 0.0923 µM) | 0.13 µg/mL (≈ 0.2 µM) | 0.13 µg/mL (≈ 0.2 µM) | 2 µg/mL (≈ 3.08 µM) | 4 µg/mL (≈ 6.16 µM) | 0.06 µg/mL (≈ 0.0923 µM) | 2 µg/mL (≈ 3.08 µM) | CC(C)(O/N=C(\C(=O)NC1C(=O)N2C(C(=O)[O-])=C(CSc3nc(N)c4c([n+]3N)CCC4)CSC12)c1cnc(N)s1)C(=O)O (configuration not stated)
